The target in one test is Acetylcholinesterase (Electrophorus electricus, UniProt O42275). As to the kind of experiment: Inhibition of electric eel AChE by colorimetric method. The gist of the method: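 Ellman colorimetric assay. Enzyme 0.125 U preincubated 2 min at 37 °C with test samples and DTNB 0.3 mM in 0.1 M phosphate buffer, pH 8.0. Reaction started with 0.5 mM […]. Absorbance followed at 412 nm over time. IC50 taken from dose-response curves of at least four concentrations spanning 0-90% inhibition.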

Test [1] can be described thus: Antiplatelet activity against rabbit platelets assessed as inhibition of arachidonic acid-induced thromboxane B2 formation at 15 uM. Type of test: functional. As to conditions: Oryctolagus cuniculus, Platelet.

Chain of Acetylcholinesterase (O42275 whole entry): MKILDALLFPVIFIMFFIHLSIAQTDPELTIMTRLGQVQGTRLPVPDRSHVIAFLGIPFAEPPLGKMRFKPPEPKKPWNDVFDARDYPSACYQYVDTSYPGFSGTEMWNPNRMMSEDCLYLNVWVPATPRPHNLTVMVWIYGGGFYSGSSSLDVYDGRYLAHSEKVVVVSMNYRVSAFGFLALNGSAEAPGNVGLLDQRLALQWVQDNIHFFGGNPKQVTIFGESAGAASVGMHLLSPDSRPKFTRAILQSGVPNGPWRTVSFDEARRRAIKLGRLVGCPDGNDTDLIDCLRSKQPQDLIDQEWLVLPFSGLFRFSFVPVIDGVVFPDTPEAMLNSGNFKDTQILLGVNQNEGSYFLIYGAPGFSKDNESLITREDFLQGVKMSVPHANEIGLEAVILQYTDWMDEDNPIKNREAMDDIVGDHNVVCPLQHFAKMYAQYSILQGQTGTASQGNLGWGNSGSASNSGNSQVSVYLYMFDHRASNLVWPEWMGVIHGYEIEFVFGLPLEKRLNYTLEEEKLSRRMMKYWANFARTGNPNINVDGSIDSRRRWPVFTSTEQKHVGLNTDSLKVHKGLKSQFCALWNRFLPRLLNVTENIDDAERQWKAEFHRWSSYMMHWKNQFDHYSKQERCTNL

`COc1cc2c(ccc3c(CCNC(C)C)cc(O)c(OC)c32)cc1O` came in with a concentration for half-maximal inhibition (IC50) at Acetylcholinesterase of 72 µM. That is a double-digit micromolar value.

On Acetylcholinesterase, `CCC[N+]1(C)CCc2c(c(O)c(OC)c3c2ccc2cc(O)c(OC)cc23)C1` (stereo not given) displayed a half-inhibitory concentration (IC50) of 2.79 µM.

Regarding `CCN1CCc2c(c(O)c(OC)c3c2ccc2cc(O)c(OC)cc23)C1`, the half-inhibitory concentration (IC50) on Acetylcholinesterase was found to be 14.5 µM. Take `COc1cc2c(ccc3c4c(c(O)c(OC)c32)CN(Cc2ccccc2)CC4)cc1O`: at Acetylcholinesterase, the half-maximal inhibitory concentration (IC50) was 10.7 µM. `COc1cc2c(ccc3c4c(c(O)c(OC)c32)CN(C(C)C)CC4)cc1O` showed an IC50 against Acetylcholinesterase of 6.8 µM. As for `COc1cc2c(ccc3c4c(c(O)c(OC)c32)CN(C)CC4)cc1O` [LITEBAMINE], in test [1], the inhibition at 15 µM came out at 77%. The IC50 at Acetylcholinesterase was determined as 22 µM.

In the case of `CCCNCCc1cc(O)c(OC)c2c1ccc1cc(O)c(OC)cc12`, at Acetylcholinesterase, the 50% inhibitory concentration (IC50) was determined as 107 µM. Regarding `CCCCNCCc1cc(O)c(OC)c2c1ccc1cc(O)c(OC)cc12`, the IC50 against Acetylcholinesterase is 111 µM. Take `CCNCCc1cc(O)c(OC)c2c1ccc1cc(O)c(OC)cc12`: at Acetylcholinesterase, 27.2 µM corresponded to half-maximal inhibition (IC50).

In turn, `CCCN1CCc2c(c(O)c(OC)c3c2ccc2cc(O)c(OC)cc23)C1` gave a half-maximal inhibitory concentration (IC50) at Acetylcholinesterase of 7.21 µM.

For the compound `CCCCN1CCc2c(c(O)c(OC)c3c2ccc2cc(O)c(OC)cc23)C1`, on Acetylcholinesterase, the IC50 is 7.79 µM. `COc1cc2c(ccc3c(CCNCC(C)C)cc(O)c(OC)c32)cc1O` came in with a concentration for half-maximal inhibition (IC50) at Acetylcholinesterase of 62 µM. As to `COc1cc2c(ccc3c4c(c(O)c(OC)c32)CN(CC(C)C)CC4)cc1O`, the half-maximal inhibitory concentration (IC50) against Acetylcholinesterase amounted to 6.51 µM.

In turn, `C=CCN1CCc2c(c(O)c(OC)c3c2ccc2cc(O)c(OC)cc23)C1` had an IC50 on Acetylcholinesterase of 15.8 µM.

As a reminder, the IC50 is the concentration that inhibits the measured activity by half. In general, inhibition refers to the percentage by which the read-out fell short of the control.

For the origin of these results see ChEMBL document CHEMBL1158847, “Litebamine N-homologues: preparation and anti-acetylcholinesterase activity” (J Nat Prod, 1998).
